AF4-AF9 inh = blocks AF4 peptide binding to human AF9; AlphaScreen, biotin-AF4 peptide binding to FLAG-AF9; hit rate 0.47% among 350,000; inhibition, % at 10 µM; P42568; AID 651704;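 active = every replicate reaching a set inhibition limit, whatever the replicate mean, cut at about 25% in these data; inconclusive = mean inhibition reaches that limit but some replicates miss it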;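 also: 0% = plate neutral control median and 100% = total signal loss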
Target sequence (P42568 whole entry, looked up): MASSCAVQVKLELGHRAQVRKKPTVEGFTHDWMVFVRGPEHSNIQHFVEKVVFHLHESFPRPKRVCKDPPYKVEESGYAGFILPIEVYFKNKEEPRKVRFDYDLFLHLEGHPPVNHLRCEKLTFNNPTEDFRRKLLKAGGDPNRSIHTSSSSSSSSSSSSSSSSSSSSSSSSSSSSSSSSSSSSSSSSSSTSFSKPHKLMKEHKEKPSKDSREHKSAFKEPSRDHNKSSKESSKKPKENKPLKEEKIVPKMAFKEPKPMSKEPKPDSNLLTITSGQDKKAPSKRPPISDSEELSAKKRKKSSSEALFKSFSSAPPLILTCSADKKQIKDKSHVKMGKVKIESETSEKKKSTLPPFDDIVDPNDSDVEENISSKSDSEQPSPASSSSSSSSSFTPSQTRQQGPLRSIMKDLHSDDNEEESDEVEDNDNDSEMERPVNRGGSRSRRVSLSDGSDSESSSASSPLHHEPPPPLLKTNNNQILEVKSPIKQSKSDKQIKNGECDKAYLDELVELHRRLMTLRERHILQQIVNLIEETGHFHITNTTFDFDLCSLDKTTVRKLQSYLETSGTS
EWS-Fli inh = inhibitors of EWS/Fli oncoprotein transcriptional activity | A673 NR0B1-luciferase reporter, viability-normalised | inhibition, % at 12.6 µM | hit rate 0.67% among 350,000;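 active = mean inhibition of at least 50% after viability correction, with every replicate also passing that limit; inconclusive = mean reaches 50% but only one of two replicates passes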;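 also: firefly luciferase signal divided by Alamar Blue viability fluorescence both relative to DMSO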
Xi reactivation = X-chromosome reactivation activator; AID 743238; hit rate 0.055% among 360,000; activation, % at 7.58 µM; XiGFP mouse fibroblasts, % GFP-positive cells imaging, 3 d; cells co-treated with 5-aza-dC sensitizer; scaled so ellipticine positive control = 100%;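 active = mean normalized replicate activation at least 10% and every replicate at or above 10%; inconclusive = only one of the two criteria met; inactive = mean below 10% and not all replicates reach 10%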;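 also: 0% = median of on-plate neutral control wells and 100% = ellipticine 6 µM median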
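System: 68-5-11 XiGFP fibroblast line; Timing: 3 days compound exposure; Compound dosing: one concentration, pinned; Benchmarks: positive control ellipticine, 6 µM final; Buffer or medium: DMEM containing 5-aza-dC.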
INS-1E GSIS act = GLuc luminescence reporter in INS-1E cells, primary screen for activators of glucose-dependent secretion of insulin | INS-1E GLuc reporter insulin secretion, 2-3 h | activation, % at 16.6 µM | hit rate 0.61% among 370,000 | AID 743287;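 active = lowest replicate activation of at least 40%, so every replicate reaches that level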;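 also: 0% = median of neutral control wells and 100% = median of IBMX positive control wells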
PAX8 reporter = inhibitors of PAX8 transcriptional activity in RMG-I cells; RMG-I TPO-luciferase reporter, SteadyGlo, 24 h; inhibition, % at 12.6 µM; hit rate 1.2% among 360,000; AID 652154;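 active = mean replicate inhibition at least 60% with every replicate also reaching 60%; inconclusive = only one of the two criteria is met; inactive = mean below 60% and not all replicates reaching 60%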;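 also: luciferase light reporting Pax8 driven TPO promoter activity; plate controls were median of neutral control wells for no effect and mitoxantrone controls for full effect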
PGC1a acetyl inh = PGC1a acetylation modulation, inhibitor mode; hit rate 0.17% among 350,000; U2OS PGC1a acetylation, AlphaScreen anti-acetyl-lysine; with virally co-expressed GCN5 acetyltransferase; AID 651687; inhibition, % at 15.6 µM;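 active = every replicate shows inhibition of at least 40%; inconclusive = mean inhibition at least 40% but some replicate below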;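 also: 0% = neutral control wells and 100% = positive control wells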
DNA binder FP = small molecule DNA binding by fluorescence polarization; shares compounds with EWS-Fli inh; salmon sperm DNA acridine orange fluorescence polarization; AC35, µM (titrated, usually from 68 µM), for the others: at the top dose activity change, negative = DNA binding; hit rate 2% among 640; AID 720586;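 active = fitted curve reaches a 35% signal fall AC35 below twice the sample's top valid tested dose, actives reach about 48 µM in these data; inactive = the rest, including activity in the rising direction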;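 also: lower polarization ratio signals compound binding to DNA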
The depositor's hits bear a star; ? = inconclusive; nt = no result shown. In the library only some 2.1% were active in any assay of this set; here they are far more common.

SMILES | AF4-AF9 inh | EWS-Fli inh | Xi reactivation | INS-1E GSIS act | PAX8 reporter | PGC1a acetyl inh | DNA binder FP
CC(=O)N1C[C@@H]2C(c3ccccc3)[C@H](C1)N2C (stereo not given in full) | nt | nt | 0 | -8 | nt | nt | nt
CN1[C@@H]2CN(CC3CC3)C[C@H]1C2c1ccc(Br)cc1 (stereo not given in full) | nt | nt | 0 | -18 | nt | nt | nt
CCOC(C[n+]1c(-c2ccccc2)cc(C)cc1-c1ccccc1)OCC | 0 | 10 | 0 | -7 | 67* | nt | nt
COC(=O)[C@H]1[C@H](CO)[C@H]2Cn3c(ccc(-c4ccccc4F)c3=O)[C@@H]1N2C(=O)C1CC1 | 0 | 1 | 0 | 13 | 1 | -5 | nt
CCN(CC)c1ccc(N=Cc2c(O)n(Cc3ccccc3)c(=O)[nH]c2=O)cc1 | nt | nt | 0 | 41* | -1 | -2 | nt
CCCN1[C@@H]2c3ccc(-c4ccccc4)c(=O)n3C[C@H]1[C@H](CO)[C@H]2C(=O)OC | -2 | 5 | 0 | 2 | 3 | nt | nt
NC(=S)c1cn(C2OC(CO)C(O)C2O)c2ncnc(N)c12 (stereo not given) | -1 | 49 | 0 | -18 | 108* | nt | nt
CCC(c1nnnn1Cc1ccccc1)N1CCC(n2c(=O)[nH]c3ccccc32)CC1 (stereo not given) | -5 | 7 | 0 | -17 | 88* | 25 | nt
CC1OC(OC2CC(O)C3(CO)C4C(O)CC5(C)C(C6=CC(=O)OC6)CCC5(O)C4CCC3(O)C2)C(O)C(O)C1O (stereo not given) | 0 | 68* | nt | nt | nt | 81* | 5%
O=C1C(Cl)=CC(=Nc2ccc(O)cc2)C=C1Cl | 36* | 20 | 0 | 31 | -1 | 3 | nt
COc1ccc(C(=O)N/N=C/C23CC[C@@H](O)CC2(O)CC[C@@H]2[C@@H]3CCC3(C)C(C4=CC(=O)OC4)CCC23O)cc1 (stereo not given in full) | 3 | 11 | 0 | 20 | -16 | 9 | nt
c1ccc2c(c1)-c1cccc3cccc-2c13 | -2 | -7 | nt | 15 | nt | -2 | nt
CCN(CC)c1ccc(C=C2C(=O)N(C)C(=S)N(C)C2=O)o1 | -6 | -81 | 0 | 5 | 78* | -5 | nt
COC(=O)[C@H]1[C@H](CO)[C@H]2Cn3c(ccc(/C=C/c4ccccc4)c3=O)[C@@H]1N2CC1CCCC1 | -51 | 2 | 0 | -24 | 22 | -5 | nt
C[C@@H]1O[C@@H](O[C@@H]2C=C3CC[C@@H]4C(CC[C@]5(C)[C@@H](c6ccc(=O)oc6)CC[C@]45O)[C@@]3(C)CC2)[C@H](O)[C@H](O)[C@H]1O (stereo not given in full) | 0 | 71* | 0 | -10 | 108* | 67* | -10%
O=C(Cc1ccccc1)N1CC2(C1)[C@H](c1ccccc1)[C@@H](CO)N2Cc1cccc(Cl)c1 | 3 | 1 | 0 | -15 | 30 | -18 | nt
C[C@@H]1O[C@@H](O[C@@H]2C=C3CCC4C(CC[C@]5(C)[C@@H](c6ccc(=O)oc6)CC[C@]45O)[C@@]3(C)CC2)[C@H](O)[C@H](O)[C@H]1O (stereo not given in full) | -7 | 71* | 0 | -25 | 110* | 60* | 2%
COC(=O)[C@H]1[C@H](CO)[C@H]2Cn3c(ccc(-c4ccccc4F)c3=O)[C@@H]1N2CC1CCCC1 | 1 | 66* | 0 | -1 | nt | nt | -10%
CCCC#Cc1ccc([C@H]2[C@@H](CO)N3CCCCN(C(=O)Cc4ccccn4)C[C@@H]23)cc1 | 1 | -7 | 0 | 15 | 4 | -9 | nt
CC(=O)OC1CC(OC2C(O)CC(OC3C(O)CC(OC4CCC5(C)C(CCC6C5CCC5(C)C(C7=CC(=O)OC7)CCC65O)C4)OC3C)OC2C)OC(C)C1OC1OC(CO)C(O)C(O)C1O (stereo not given) | -3 | 53* | 0 | nt | 102* | ? | -17%
CC(=O)OC1(C)CC(C)C(=O)C(C(O)CC2CC(=O)NC(=O)C2)C1 (stereo not given) | -2 | 43 | nt | nt | nt | 93* | nt
O=C(Cc1ccccc1)N1CCCCN2[C@@H](CO)[C@H](c3ccc(-c4ccccc4)cc3)[C@@H]2C1 | 4 | nt | 5 | -4 | -17 | -5 | nt
O=C(Cc1ccccc1)N1C[C@H]2[C@@H](c3ccccc31)[C@@H](CO)N2Cc1ccccc1 | nt | 8 | 0 | -1 | 5 | -9 | nt
Cc1cc(Cl)ccc1C(=O)C1CCCN(Cc2ccon2)C1 (stereo not given) | 2 | 0 | 0 | 8 | 21 | -11 | nt
O=C(Cc1ccccn1)N1CCCCN2[C@H](CO)[C@@H](c3ccc(-c4ccccc4F)cc3)[C@@H]2C1 | -10 | 26 | 0 | 0 | 44 | 21 | nt
SMILES | AF4-AF9 inh | EWS-Fli inh | Xi reactivation | INS-1E GSIS act | PAX8 reporter | PGC1a acetyl inh | DNA binder FP
COC1C(C)OC(OC2CC(C)(O)Cc3cc4c(c(O)c32)C(=O)c2c(O)cc3c(c2C4=O)OC2OC3(C)C(O)C(N(C)C)C2O)C(OC)C1(C)OC (stereo not given) | 6 | 56* | 1 | 8 | nt | nt | 1.3µM*
O=C1NC(=S)NC(=O)C1=Cc1cccn1-c1ccc(O)cc1 | -2 | 71* | 0 | 5 | 32 | nt | 0%
COC(=O)[C@@H]1[C@@H](CO)[C@@H]2Cn3c(ccc(-c4ccccc4F)c3=O)[C@H]1N2C(=O)C1CC1 | 0 | -4 | 1 | 15 | 2 | 3 | nt
C[C@@H]1O[C@@H](O[C@H]2C[C@@H](O)[C@]3(CO)[C@H]4[C@H](O)C[C@]5(C)[C@@H](C6COC(=O)C6)CC[C@]5(O)[C@@H]4CC[C@]3(O)C2)[C@H](O)[C@H](O)[C@H]1O (stereo not given in full) | 0 | 70* | 0 | nt | 105* | 0 | -1%
COC(=O)[C@@H]1[C@@H](CO)[C@@H]2Cn3c(ccc(-c4cccc(OC)c4)c3=O)[C@H]1N2C(=O)c1ccccc1F | 2 | -5 | 0 | 16 | 10 | -1 | nt
O=[N+]([O-])c1ccccc1-c1cc(-c2ccccc2)cc(-c2ccccc2)[n+]1Cc1ccccc1Cl | 20 | 51* | 0 | -5 | 86* | nt | nt
